Assay results taken from ChEMBL document CHEMBL4411275, “Design, synthesis and biological evaluation of quinoline-indole derivatives as anti-tubulin agents targeting the colchicine binding site” (Eur J Med Chem, 2019).
pIC50: −log10 of the molar value.

How the values were obtained:
K562 = test: Antiproliferative activity against human K562 cells after 72 hrs by MTT assay; format: functional, cell-based; settings: K562, 72 h
Method in brief: (§1)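 Cells preincubated 24 h at 37 °C, 5% CO₂. Compounds added at several concentrations in medium with 0.1% DMSO for 72 h. MTT (5 mg/mL in PBS) then added for 4 h, and optical density read at 490 nm. IC50 taken from dose-response curves; mean ± SD of at least three independent experiments.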

HepG2 = test: Antiproliferative activity against human HepG2 cells after 72 hrs by MTT assay; format: functional, cell-based; settings: HepG2, 72 h; method in brief: as §1
KB = test: Antiproliferative activity against human KB cells after 72 hrs by MTT assay; format: functional, cell-based; method in brief: as §1
HCT-8 = test: Antiproliferative activity against human HCT8 cells after 72 hrs by MTT assay; format: functional, cell-based; settings: HCT-8, 72 h; method in brief: as §1
MDA-MB-231 = test: Antiproliferative activity against human MDA-MB-231 cells after 72 hrs by MTT assay; format: functional, cell-based; settings: MDA-MB-231, 72 h; method in brief: as §1
L02 = test: Antiproliferative activity against human LO2 cells after 72 hrs by MTT assay; format: cell-based; settings: L02, 72 h; method in brief: as §1
H22 (Mus musculus) [1] = test: Antiproliferative activity against mouse H22 cells after 72 hrs by MTT assay; settings: H22, 72 h
Tubulin = Tubulin (Sus scrofa, UniProt P02554+P02550); test: Inhibition of porcine brain tubulin polymerization preincubated for 30 mins and measured every 2 mins for 60 mins by spectrophotometric analysis
Tubulin (Sus scrofa) [2] = target: T1, Tubulin (Sus scrofa) (UniProt P02554+P02550); test: Inhibition of [3H]-colchicine binding to biotinylated porcine tubulin at 1 uM after 2 hrs by SPA relative to control; format: protein assay
T1 sequence (P02550 whole entry, looked up): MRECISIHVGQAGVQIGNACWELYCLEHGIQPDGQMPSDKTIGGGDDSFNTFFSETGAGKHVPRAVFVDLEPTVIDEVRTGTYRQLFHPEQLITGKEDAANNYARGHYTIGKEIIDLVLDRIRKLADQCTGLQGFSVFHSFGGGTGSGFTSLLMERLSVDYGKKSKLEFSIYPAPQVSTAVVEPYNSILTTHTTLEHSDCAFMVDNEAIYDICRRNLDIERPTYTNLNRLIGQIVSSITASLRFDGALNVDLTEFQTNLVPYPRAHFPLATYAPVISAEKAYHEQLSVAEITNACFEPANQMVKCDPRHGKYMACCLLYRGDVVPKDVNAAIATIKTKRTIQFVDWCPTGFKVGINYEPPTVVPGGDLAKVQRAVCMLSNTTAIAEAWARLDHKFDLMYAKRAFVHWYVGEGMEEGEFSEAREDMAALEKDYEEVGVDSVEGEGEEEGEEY
T1 sequence (P02554 whole entry, looked up): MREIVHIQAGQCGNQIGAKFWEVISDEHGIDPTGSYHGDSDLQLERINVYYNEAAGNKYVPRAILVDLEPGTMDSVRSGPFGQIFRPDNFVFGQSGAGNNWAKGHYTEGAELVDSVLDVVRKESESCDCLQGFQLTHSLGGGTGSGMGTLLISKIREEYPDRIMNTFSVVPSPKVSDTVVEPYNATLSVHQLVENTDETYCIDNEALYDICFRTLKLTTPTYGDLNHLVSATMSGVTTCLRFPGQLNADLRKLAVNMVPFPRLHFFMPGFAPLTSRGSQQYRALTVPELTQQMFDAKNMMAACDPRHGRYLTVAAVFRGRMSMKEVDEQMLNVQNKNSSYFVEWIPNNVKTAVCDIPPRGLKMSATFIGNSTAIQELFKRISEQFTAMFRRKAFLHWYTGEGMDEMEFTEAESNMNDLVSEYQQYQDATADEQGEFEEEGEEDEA
Method in brief: (§2)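 Scintillation proximity assay: 0.08 μM [3H]colchicine incubated with biotinylated porcine tubulin (0.5 μg) and test compound for 2 h at 37 °C in 80 mM PIPES pH 6.8, 1 mM EGTA, 10% glycerol, 1 mM MgCl2, 1 mM GTP. Streptavidin SPA beads then added, and bound radioactivity counted by scintillation counter.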

Tubulin (Sus scrofa) [3] = target: T1, Tubulin (Sus scrofa); test: Inhibition of [3H]-colchicine binding to biotinylated porcine tubulin at 5 uM after 2 hrs by SPA relative to control; format: protein assay; method in brief: as §2
A549 = test: Antiproliferative activity against human A549 cells after 72 hrs by MTT assay; format: functional, cell-based; settings: A549, 72 h; method in brief: as §1
[4] = Antiproliferative activity against human taxol-resistant HCT8/T cells after 72 hrs by MTT assay; format: functional; settings: HCT-8, 72 h; method in brief: as §1
[5] = Drug resistance index, ratio of IC50 for taxol-resistant human HCT8/T cells to IC50 for human HCT8 cells; format: functional
Method in brief: (§3)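 Resistant and parental sensitive lines exposed to a range of compound concentrations in medium with 0.1% DMSO for 72 h at 37 °C, 5% CO2, after 24 h pre-culture. MTT added for 4 h, absorbance read at 490 nm. IC50 from dose-response curves, at least three independent experiments. DRI = IC50 resistant / IC50 parental.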

A549/TR = test: Antiproliferative activity against human taxol-resistant A549/TR cells after 72 hrs by MTT assay; format: functional, cell-based; method in brief: as §1
[6] = Drug resistance index, ratio of IC50 for taxol-resistant human A549/TR cells to IC50 for human A549 cells; format: functional; method in brief: as §3
[7] = Toxicity in ICR mouse xenografted with […] cells assessed as body weight loss at 6 mg/kg, iv administered every 2 days for 21 days; format: organism-based; settings: in vivo
Method in brief: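 Five-week-old male ICR mice inoculated subcutaneously in the right flank with 1×10^6 H22 cells. Randomised after one day into groups of eight. Dosed intravenously every 2 days for three weeks. Tumour volume and body weight recorded every 2 days. Tumours then excised and weighed; inhibition (%) = (1 − mean treated tumour weight / mean control tumour weight) × 100.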

H22 (Mus musculus) [8] = test: Antitumor activity against mouse H22 cells xenografted in ICR mouse assessed as reduction in tumor weight at 6 mg/kg, iv administered every 2 days for 21 days relative to control; parameters: scale not given: the % may be the effect or the level left
Bel-7402 = test: Antiproliferative activity against human Bel7402 cells after 72 hrs by MTT assay; format: functional, cell-based; settings: Bel-7402, 72 h; method in brief: as §1
K562/VCR = test: Antiproliferative activity against human VCR-resistant K562/VCR cells after 72 hrs by MTT assay; format: functional, cell-based; method in brief: as §1
[9] = Antiproliferative activity against human ADR-resistant Bel7402/ADR cells after 72 hrs by MTT assay; format: functional; settings: Bel-7402, 72 h; method in brief: as §1
H22 (Mus musculus) [10] = test: Antitumor activity against mouse H22 cells xenografted in ICR mouse assessed as reduction in tumor weight at 20 mg/kg/day, iv for 21 days relative to control; parameters: scale not given: the % may be the effect or the level left
[11] = Drug resistance index, ratio of IC50 for ADR-resistant human Bel7402/ADR cells to IC50 for human Bel7402 cells; format: functional; method in brief: as §3
[12] = Drug resistance index, ratio of IC50 for VCR-resistant human K562/VCR cells to IC50 for human K562 cells; format: functional

## Cc1cc(C(C)c2ccc3c(ccn3C)c2)c2ccccc2n1 (centres undefined)
K562
  pIC50: 7.43
HepG2
  pIC50: 7.00
KB
  pIC50: 6.96
HCT-8
  pIC50: 7.02
MDA-MB-231
  pIC50: 6.99
L02
  pIC50: 6.67
H22 (Mus musculus) [1]
  pIC50: 6.92

## C=C(c1ccc2c(ccn2C)c1)c1cc(C)nc2ccccc12
Tubulin
  IC50: 2.54 µM
Tubulin (Sus scrofa) [2]
  inhibition: 78.4%
Tubulin (Sus scrofa) [3]
  inhibition: 89.4%

## C=C(c1ccc2c(ccn2CF)c1)c1cc(C)nc2ccccc12
K562
  pIC50: 6.82

## CC(=O)O[C@H]1C(=O)[C@@]2(C)[C@H]([C@H](OC(=O)c3ccccc3)[C@]3(O)C[C@H](OC(=O)[C@H](O)[C@@H](NC(=O)c4ccccc4)c4ccccc4)C(C)=C1C3(C)C)[C@]1(OC(C)=O)CO[C@@H]1C[C@@H]2O [PACLITAXEL]
HCT-8
  pIC50: 7.55
A549
  pIC50: 7.74
[4]
  pIC50: 5.59
[5]
  Ratio IC50: 92.5
A549/TR
  pIC50: 5.74
[6]
  Ratio IC50: 101.6
[7]
  Activity: Toxic
H22 (Mus musculus) [8]
  Activity: 72.7%

## C=C(c1cc(C)nc2ccccc12)c1cn(C)c2cc(OC)ccc12
K562
  pIC50: 6.97

## COc1ccc2c(C(C)c3cc(C)nc4ccccc34)c[nH]c2c1 (centres undefined)
K562
  pIC50: < 6.00

## COc1ccc(/C=C\c2cc(OC)c(OC)c(OC)c2)cc1O [COMBRETASTATIN A4]
K562
  pIC50: 8.15
HepG2
  pIC50: 8.05
HCT-8
  pIC50: 7.96
MDA-MB-231
  pIC50: 7.96
L02
  pIC50: 7.34
A549
  pIC50: 8.05
Bel-7402
  pIC50: 7.96
[4]
  pIC50: 7.06
A549/TR
  pIC50: 6.76
K562/VCR
  pIC50: 7.24
[9]
  pIC50: 7.24
H22 (Mus musculus) [1]
  pIC50: 8.00
H22 (Mus musculus) [10]
  Activity: 51%

## C=C(c1ccc2c(ccn2CC)c1)c1cc(C)nc2ccccc12
K562
  pIC50: 7.51

## C=C(c1ccc2c(ccn2C(=O)OC(C)(C)C)c1)c1cc(C)nc2ccccc12
K562
  pIC50: < 6.00

## C=C(c1ccc2c(ccn2C(C)=O)c1)c1cc(C)nc2ccccc12
K562
  pIC50: 6.75

## C=C(c1ccc2c(ccn2C)c1)c1cc(C=O)nc2ccccc12
K562
  pIC50: 7.03

## C=C(c1ccc2c(ccn2C)c1)c1cc(OC)nc2ccccc12
K562
  pIC50: 7.34
HepG2
  pIC50: 7.28
KB
  pIC50: 7.08
HCT-8
  pIC50: 6.99
MDA-MB-231
  pIC50: 6.95
L02
  pIC50: 6.71
H22 (Mus musculus) [1]
  pIC50: 6.98

## C=C(c1cc(C)nc2ccccc12)c1c[nH]c2cc(OC)ccc12
K562
  pIC50: < 6.00

## C=C(c1ccc2c(ccn2C)c1)c1cc(CO)nc2ccccc12
K562
  pIC50: 6.91

## COc1cccc2c1C(=O)c1c(O)c3c(c(O)c1C2=O)C[C@@](O)(C(=O)CO)C[C@@H]3O[C@H]1C[C@H](N)[C@H](O)[C@H](C)O1.Cl [DOXORUBICIN HYDROCHLORIDE]
Bel-7402
  pIC50: 6.56
[9]
  pIC50: 5.76
[11]
  Ratio IC50: 6.3

## Cc1cc(C(C)c2cccc3c2ccn3C)c2ccccc2n1 (centres undefined)
K562
  pIC50: < 6.00

## COc1ccc2c(ccn2-c2cc(C)nc3ccccc23)c1N
K562
  pIC50: 7.10

## COc1ccc(/C=C\c2cc(OC)c(OC)c(OC)c2)cc1OP(=O)([O-])[O-].[Na+].[Na+] [FOSBRETABULIN DISODIUM]
H22 (Mus musculus) [10]
  Activity: 62.7%

## CC[C@]1(O)C[C@H]2CN(CCc3c([nH]c4ccccc34)[C@@](C(=O)OC)(c3cc4c(cc3OC)N(C=O)[C@H]3[C@@](O)(C(=O)OC)[C@H](OC(C)=O)[C@]5(CC)C=CCN6CC[C@]43[C@@H]65)C2)C1 [VINCRISTINE]
K562
  pIC50: 7.68
K562/VCR
  pIC50: 5.30
[12]
  Ratio IC50: 241

## C=C(c1cc(C)nc2ccccc12)c1cccc2[nH]ccc12
K562
  pIC50: < 6.00

## C=C(c1ccc2c(ccn2C)c1)c1ccnc2ccccc12
K562
  pIC50: 7.05

## C=C(c1ccc2c(ccn2C)c1)c1cc(N(C)C)nc2ccccc12
K562
  pIC50: 6.77

## C=C(c1ccc2c(ccn2C)c1)c1cc(C(N)=O)nc2ccccc12
K562
  pIC50: 6.55

## COc1ccc2c(ccn2-c2cc(C)nc3ccccc23)c1
K562
  pIC50: < 6.00

## COc1ccc2c(ccn2C(=O)c2cc(C)nc3ccccc23)c1N
K562
  pIC50: 6.54

## C=C(c1ccc2[nH]ccc2c1)c1cc(C)nc2ccccc12
K562
  pIC50: 6.92
HepG2
  pIC50: 6.42
KB
  pIC50: 6.43
HCT-8
  pIC50: 6.39
MDA-MB-231
  pIC50: 6.69
L02
  pIC50: 6.06
H22 (Mus musculus) [1]
  pIC50: 6.74

## C=C(c1cc(C)nc2ccccc12)c1cccc2c1ccn2C
K562
  pIC50: < 6.00

## COc1ccc2c(ccn2C(=O)c2cc(C)nc3ccccc23)c1
K562
  pIC50: < 6.00

## C=C(c1ccc2c(ccn2C)c1)c1cc(C(F)(F)F)nc2ccccc12
K562
  pIC50: 6.35

## C=C(c1ccc2c(ccn2C)c1)c1cc(NC)nc2ccccc12
K562
  pIC50: 8.30
HepG2
  pIC50: 7.70
KB
  pIC50: 8.10
HCT-8
  pIC50: 8.00
MDA-MB-231
  pIC50: 7.57
L02
  pIC50: 7.07
H22 (Mus musculus) [1]
  pIC50: 7.60
